In PMC6361391 (Chemical communications (Cambridge, England), 2017):
Converted amounts (≈) assume the structure as drawn. Where a SMILES comes first, the peptide text is derived from it. Bridges are numbered along the chain shown (N, C = ends). [ ]: non-standard residue; d: D form. d(aIle) = CC[C@H](C)[C@@H](N)C(=O)O; dNMeF = CN[C@H](Cc1ccccc1)C(=O)O

Assays:
[1] = tested on: Bacillus subtilis ATCC 6051; assay type: cell-based
[2] = assay type: physicochemical; settings: pH 7.4
[3] = tested on: Escherichia coli ATCC 10798; assay type: cell-based
[4] = tested on: Streptococcus salivarius ATCC 13419; assay type: cell-based
[5] = tested on: Enterococcus durans ATCC 6056; assay type: cell-based
[6] = tested on: Staphylococcus epidermidis ATCC 14990; assay type: cell-based
[7] = tested on: Gram-positive bacteria; test: MIC assays, overall activity across the Gram-positive bacteria; assay type: cell-based; settings: overall grade (good, moderate, poor) from the MIC assays
In short: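 Five Gram-positive species, with E. coli as a Gram-negative negative control and the parent natural antibiotic as a positive control. The test compound was tested at 32, 16, 8, 4, 2, 1, 0.5 and 0.25 μg/mL (final), diluted from a 10 mg/mL stock in sterilized DMSO. Minimum inhibitory concentration was the read-out.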

[8] = tested on: Staphylococcus aureus ATCC 29213; assay type: cell-based
[9] = cited from earlier work

For CC[C@H](C)[C@H](NC(=O)[C@@H](C)NC)C(=O)N[C@@H](CO)C(=O)N[C@H](CCC(N)=O)C(=O)N[C@@H](C(=O)N[C@H](C(=O)N[C@@H](CO)C(=O)N[C@H]1C(=O)N[C@@H](C)C(=O)N[C@@H](CCCCN)C(=O)N[C@@H]([C@@H](C)CC)C(=O)O[C@H]1C)[C@@H](C)CC)[C@@H](C)CC [N-Me-D-Ala1,Lys10-teixobactin], the “MIC, Bacillus subtilis ATCC 6051” value [1] was over 32 µg/mL, the “solubility in PBS buffer” value [2] was “good” and the “MIC, Escherichia coll ATCC 10798” value [3] was over 32 µg/mL. For the same molecule, the “MIC, Streptococcus salivarius ATCC 13419” value [4] was over 32 µg/mL, the “MIC, Enterococcus durans ATCC 6056” value [5] was over 32 µg/mL and the “MIC, Staphylococcus epidermidis ATCC 14990” value [6] was over 32 µg/mL. The antibiotic activity [7] was “poor” and the “MIC, Staphylococcus aureus ATCC 29213” value [8] was over 32 µg/mL.
For CC[C@H](C)[C@H](NC(=O)[C@@H](Cc1ccccc1)NC)C(=O)N[C@@H](CO)C(=O)N[C@H](CCC(N)=O)C(=O)N[C@@H](C(=O)N[C@H](C(=O)N[C@@H](C)C(=O)N[C@H]1C(=O)N[C@@H](C)C(=O)N[C@@H](CCCCN)C(=O)N[C@@H]([C@@H](C)CC)C(=O)O[C@H]1C)[C@@H](C)CC)[C@@H](C)CC [Ala7,Lys10-teixobactin] (H-[dNMeF]IS[dQ][d(aIle)]IA[dT]AKI; ester 8-C), the “MIC, Bacillus subtilis ATCC 6051” value [1] was 32 µg/mL (≈ 26.7 µM), the “solubility in PBS buffer” value [2] was “good” and the “MIC, Escherichia coll ATCC 10798” value [3] was over 32 µg/mL. For the same molecule, the “MIC, Enterococcus durans ATCC 6056” value [5] was over 32 µg/mL, the “MIC, Staphylococcus epidermidis ATCC 14990” value [6] was 32 µg/mL (≈ 26.7 µM) and the antibiotic activity [7] was “poor”. For the same molecule, the “MIC, Staphylococcus aureus ATCC 29213” value [8] was over 32 µg/mL.
In the case of Lys3,Arg10-teixobactin, the “antibiotic activity” value ([9]; lysine scan of Arg10-teixobactin) is given as “active”.
In the case of CC[C@H](C)[C@H](NC(=O)[C@@H](Cc1ccccc1)NC)C(=O)N[C@@H](CO)C(=O)N[C@H](CCC(N)=O)C(=O)N[C@@H](C(=O)N[C@H](C(=O)N[C@@H](CO)C(=O)N[C@H]1C(=O)N[C@@H](C)C(=O)N[C@@H](C)C(=O)N[C@@H]([C@@H](C)CC)C(=O)O[C@H]1C)[C@@H](C)CC)[C@@H](C)CC [Ala10-teixobactin], the “MIC, Escherichia coll ATCC 10798” value [3] is reported as over 32 µg/mL, the “MIC, Streptococcus salivarius ATCC 13419” value [4] is reported as 1 µg/mL (≈ 0.863 µM) and the “MIC, Enterococcus durans ATCC 6056” value [5] is reported as 8 µg/mL (≈ 6.9 µM). For the same molecule, the “MIC, Staphylococcus epidermidis ATCC 14990” value [6] was 4 µg/mL (≈ 3.45 µM), the antibiotic activity [7] was “moderate” and the “MIC, Staphylococcus aureus ATCC 29213” value [8] was 1 µg/mL (≈ 0.863 µM).
For CC[C@H](C)[C@H](NC(=O)[C@@H](Cc1ccccc1)NC)C(=O)N[C@@H](C)C(=O)N[C@H](CCC(N)=O)C(=O)N[C@@H](C(=O)N[C@H](C(=O)N[C@@H](CO)C(=O)N[C@H]1C(=O)N[C@@H](C)C(=O)N[C@@H](CCCCN)C(=O)N[C@@H]([C@@H](C)CC)C(=O)O[C@H]1C)[C@@H](C)CC)[C@@H](C)CC [Ala3,Lys10-teixobactin] (H-[dNMeF]IA[dQ][d(aIle)]IS[dT]AKI; ester 8-C), the “MIC, Bacillus subtilis ATCC 6051” value [1] was 1 µg/mL (≈ 0.833 µM), the “MIC, Escherichia coll ATCC 10798” value [3] was over 32 µg/mL and the “MIC, Streptococcus salivarius ATCC 13419” value [4] was 0.5 µg/mL (≈ 0.416 µM). For the same molecule, the “MIC, Enterococcus durans ATCC 6056” value [5] was 4 µg/mL (≈ 3.33 µM), the “MIC, Staphylococcus epidermidis ATCC 14990” value [6] was 1 µg/mL (≈ 0.833 µM) and the antibiotic activity [7] was “good”. The “MIC, Staphylococcus aureus ATCC 29213” value [8] was 0.5 µg/mL (≈ 0.416 µM).
With CC[C@H](C)[C@H](NC(=O)[C@@H](Cc1ccccc1)NC)C(=O)N[C@@H](CO)C(=O)N[C@H](CCC(N)=O)C(=O)N[C@@H](C(=O)N[C@@H](C)C(=O)N[C@@H](CO)C(=O)N[C@H]1C(=O)N[C@@H](C)C(=O)N[C@@H](CCCCN)C(=O)N[C@@H]([C@@H](C)CC)C(=O)O[C@H]1C)[C@@H](C)CC [Ala6,Lys10-teixobactin] (H-[dNMeF]IS[dQ][d(aIle)]AS[dT]AKI; ester 8-C) the “MIC, Bacillus subtilis ATCC 6051” value [1] was over 32 µg/mL, the “solubility in PBS buffer” value [2] was “good” and the “MIC, Escherichia coll ATCC 10798” value [3] was over 32 µg/mL. The “MIC, Streptococcus salivarius ATCC 13419” value [4] was over 32 µg/mL, the “MIC, Enterococcus durans ATCC 6056” value [5] was over 32 µg/mL and the “MIC, Staphylococcus epidermidis ATCC 14990” value [6] was over 32 µg/mL. The antibiotic activity [7] was “poor” and the “MIC, Staphylococcus aureus ATCC 29213” value [8] was over 32 µg/mL.
With CC[C@H](C)[C@H](NC(=O)[C@@H](Cc1ccccc1)NC)C(=O)N[C@@H](CO)C(=O)N[C@H](CCC(N)=O)C(=O)N[C@@H](C(=O)N[C@H](C(=O)N[C@@H](CO)C(=O)N[C@H]1C(=O)N[C@@H](C)C(=O)N[C@@H](CCCCN)C(=O)N[C@@H]([C@@H](C)CC)C(=O)O[C@H]1C)[C@@H](C)CC)[C@@H](C)CC [Lys10-teixobactin] the “MIC, Bacillus subtilis ATCC 6051” value [1] was 1 µg/mL (≈ 0.822 µM), the “MIC, Escherichia coll ATCC 10798” value [3] was over 32 µg/mL and the “MIC, Streptococcus salivarius ATCC 13419” value [4] was 0.5 µg/mL (≈ 0.411 µM). The “MIC values reported previously” value ([9]; earlier report of the same group) was 0.25 to 1 µg/mL, the “MIC, Enterococcus durans ATCC 6056” value [5] was 2 µg/mL (≈ 1.64 µM) and the “MIC, Staphylococcus epidermidis ATCC 14990” value [6] was 0.5 to 1 µg/mL. The antibiotic activity [7] was “good” and the “MIC, Staphylococcus aureus ATCC 29213” value [8] was 0.5 µg/mL (≈ 0.411 µM).
In the case of CC[C@H](C)[C@H](NC(=O)[C@@H](C)NC(=O)[C@@H](CCC(N)=O)NC(=O)[C@H](CO)NC(=O)[C@@H](NC(=O)[C@@H](Cc1ccccc1)NC)[C@@H](C)CC)C(=O)N[C@@H](CO)C(=O)N[C@H]1C(=O)N[C@@H](C)C(=O)N[C@@H](CCCCN)C(=O)N[C@@H]([C@@H](C)CC)C(=O)O[C@H]1C [D-Ala5,Lys10-teixobactin] (HELM PEPTIDE1{[CN[C@H](Cc1ccccc1)C(=O)[*:2]].I.S.[dQ].[dA].I.S.[C[C@H](O[*:3])[C@@H](N[*:1])C(=O)[*:2]].A.K.I}$PEPTIDE1,PEPTIDE1,8:R3-11:R2$$$V2.0), the “solubility in PBS buffer” value [2] is reported as “good”, the “MIC, Escherichia coll ATCC 10798” value [3] is reported as over 32 µg/mL and the “MIC, Enterococcus durans ATCC 6056” value [5] is reported as over 32 µg/mL. For the same molecule, the antibiotic activity [7] was “poor” and the “MIC, Staphylococcus aureus ATCC 29213” value [8] was over 32 µg/mL.
In the case of CC[C@H](C)[C@H](NC(=O)[C@@H](Cc1ccccc1)NC)C(=O)N[C@@H](CO)C(=O)N[C@H](C)C(=O)N[C@@H](C(=O)N[C@H](C(=O)N[C@@H](CO)C(=O)N[C@H]1C(=O)N[C@@H](C)C(=O)N[C@@H](CCCCN)C(=O)N[C@@H]([C@@H](C)CC)C(=O)O[C@H]1C)[C@@H](C)CC)[C@@H](C)CC [D-Ala4,Lys10-teixobactin] (H-[dNMeF]IS[dA][d(aIle)]IS[dT]AKI; ester 8-C), the “MIC, Bacillus subtilis ATCC 6051” value [1] is reported as 4 µg/mL (≈ 3.45 µM), the “solubility in PBS buffer” value [2] is reported as “good” and the “MIC, Escherichia coll ATCC 10798” value [3] is reported as over 32 µg/mL. For the same molecule, the “MIC, Streptococcus salivarius ATCC 13419” value [4] was 2 µg/mL (≈ 1.72 µM), the “MIC, Staphylococcus epidermidis ATCC 14990” value [6] was 4 µg/mL (≈ 3.45 µM) and the antibiotic activity [7] was “moderate”. The “MIC, Staphylococcus aureus ATCC 29213” value [8] was 1 µg/mL (≈ 0.862 µM).
For CC[C@H](C)[C@H](NC(=O)[C@H](NC(=O)[C@@H](CCC(N)=O)NC(=O)[C@H](CO)NC(=O)[C@H](C)NC(=O)[C@@H](Cc1ccccc1)NC)[C@@H](C)CC)C(=O)N[C@@H](CO)C(=O)N[C@H]1C(=O)N[C@@H](C)C(=O)N[C@@H](CCCCN)C(=O)N[C@@H]([C@@H](C)CC)C(=O)O[C@H]1C [Ala2,Lys10-teixobactin] (H-[dNMeF]AS[dQ][d(aIle)]IS[dT]AKI; ester 8-C), the “MIC, Bacillus subtilis ATCC 6051” value [1] was 32 µg/mL (≈ 27.2 µM), the “solubility in PBS buffer” value [2] was “good” and the “MIC, Escherichia coll ATCC 10798” value [3] was over 32 µg/mL. For the same molecule, the “MIC, Streptococcus salivarius ATCC 13419” value [4] was 32 µg/mL (≈ 27.2 µM), the “MIC, Enterococcus durans ATCC 6056” value [5] was over 32 µg/mL and the “MIC, Staphylococcus epidermidis ATCC 14990” value [6] was 32 µg/mL (≈ 27.2 µM). For the same molecule, the antibiotic activity [7] was “poor” and the “MIC, Staphylococcus aureus ATCC 29213” value [8] was over 32 µg/mL.
In the case of lipobactin, the “loss in activity relative to Arg10-teixobactin” value ([9]; residues 1 to 5 replaced with a dodecanoyl group) is given as “two- to fourfold loss in activity”.
With CC[C@H](C)[C@H](NC(=O)[C@@H](Cc1ccccc1)NC)C(=O)N[C@@H](CO)C(=O)N[C@H](CCC(N)=O)C(=O)N[C@@H](C(=O)N[C@H](C(=O)N[C@@H](CO)C(=O)N[C@H]1C(=O)N[C@@H](C)C(=O)N[C@@H](CCCCN)C(=O)N[C@@H](C)C(=O)O[C@H]1C)[C@@H](C)CC)[C@@H](C)CC [Lys10,Ala11-teixobactin] (H-[dNMeF]IS[dQ][d(aIle)]IS[dT]AKA; ester 8-C) the “MIC, Bacillus subtilis ATCC 6051” value [1] was 8 µg/mL (≈ 6.81 µM), the “solubility in PBS buffer” value [2] was “good” and the “MIC, Escherichia coll ATCC 10798” value [3] was over 32 µg/mL. The “MIC, Streptococcus salivarius ATCC 13419” value [4] was 2 µg/mL (≈ 1.7 µM), the “MIC, Enterococcus durans ATCC 6056” value [5] was over 32 µg/mL and the “MIC, Staphylococcus epidermidis ATCC 14990” value [6] was 8 µg/mL (≈ 6.81 µM). For the same molecule, the antibiotic activity [7] was “moderate” and the “MIC, Staphylococcus aureus ATCC 29213” value [8] was 4 µg/mL (≈ 3.41 µM).
